Reference: ChEMBL document CHEMBL1124334, “Hypolipidemic 2-[4-(1,1-dimethylethyl)phenyl]-4H-3,1-benzoxazin-4-ones. Structure-activity relationships of a novel series of high-density lipoprotein elevators” (1989)

Tests used:
Type in all cases: functional
Rattus norvegicus [1] = test: Ratio of plasma HDL cholesterol/total cholesterol at 200 g/kg for 3 days; conditions: in the assay text read “200 mg/kg” for “200 g/kg”
Outline: (§1)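 Young male Wistar rats (120–150 g), groups of eight, fed ad libitum rodent diet with 0.5% w/w cholesterol and 0.25% cholic acid for 10 days. Compound suspended in 0.5% w/w tragacanth mucilage and given daily by stomach tube over the final 3 days; controls got vehicle. After overnight starvation, rats were killed 3 h post final dose and cardiac blood taken into heparin.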

Rattus norvegicus [2] = species on record: Rattus norvegicus; test: Change in plasma triglycerides in normocholesterolemic rats at 0.2 % composition of dose with diet given in a period of 3 days.
Outline: (§2)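 Young male Wistar rats (120–150 g) fed basal powdered rodent diet ad libitum, with compound mixed into the diet at 0.2% w/w for 3 or 7 days. Plasma triglyceride and total cholesterol were then measured by standard enzymatic methods. Results are % change relative to controls.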

Rattus norvegicus [3] = test: The compound was tested for % change in plasma HDL cholesterol in cholesterol-fed rats at 200 mg/kg dose given in a period of 3 days;; outline: as §1
Rattus norvegicus [4] = test: Percent change in plasma triglycerides in cholesterol-fed rats at 200 mg/kg dose given in a period of 3 days; outline: as §1
Rattus norvegicus [5] = species on record: Rattus norvegicus; test: Change in plasma total cholesterol in normocholesterolemic rats at 0.2 % composition of dose with diet given in a period of 3 days.; outline: as §2
Rattus norvegicus [6] = test: Percent change in plasma total cholesterol in cholesterol-fed rats at 200 mg/kg dose given in a period of 3 days; outline: as §1
Rattus norvegicus [7] = species on record: Rattus norvegicus; test: The compound was tested for % change in plasma triglycerides in normocholesterolemic rats at 0.2 % composition of dose with diet given in a period of 3 days; outline: as §2
Rattus norvegicus [8] = test: Percent change in plasma HDL cholesterol in cholesterol-fed rats at 200 mg/kg dose given in a period of 3 days; outline: as §1
[9] = Ratio of plasma HDL cholesterol/total cholesterol at 25 mg/kg for 3 days; outline: as §1
Rattus norvegicus [10] = test: The compound was tested for % change in plasma HDL cholesterol in cholesterol-fed rats at 100 mg/kg dose given in a period of 3 days; outline: as §1
Rattus norvegicus [11] = test: The compound was tested for % change in plasma total cholesterol in cholesterol-fed rats at 50 mg/kg dose given in a period of 3 days; outline: as §1
Rattus norvegicus [12] = test: The compound was tested for % change in plasma triglycerides in cholesterol-fed rats at 25 mg/kg dose given in a period of 3 days; outline: as §1
Rattus norvegicus [13] = test: The compound was tested for % change in plasma total cholesterol in cholesterol-fed rats at 25 mg/kg dose given in a period of 3 days; outline: as §1
Rattus norvegicus [14] = test: The compound was tested for % change in plasma triglycerides in cholesterol-fed rats at 50 mg/kg dose given in a period of 3 days; outline: as §1
Rattus norvegicus [15] = test: The compound was tested for % change in plasma HDL cholesterol in cholesterol-fed rats at 25 mg/kg dose given in a period of 3 days; outline: as §1
Rattus norvegicus [16] = species on record: Rattus norvegicus; test: The compound was tested for % change in plasma triglycerides in normocholesterolemic rats at 0.2 % composition of dose with diet given in a period of 7 days; outline: as §2
Rattus norvegicus [17] = test: The compound was tested for % change in plasma total cholesterol in cholesterol-fed rats at 100 mg/kg dose given in a period of 3 days; outline: as §1
[18] = Ratio of plasma HDL cholesterol/total cholesterol at 50 mg/kg for 3 days; outline: as §1
[19] = Ratio of plasma HDL cholesterol/total cholesterol at 100 mg/kg for 3 days; outline: as §1
Rattus norvegicus [20] = species on record: Rattus norvegicus; test: The compound was tested for % change in plasma total cholesterol in normocholesterolemic rats at 0.2 % composition of dose with diet given in a period of 7 days; outline: as §2
Rattus norvegicus [21] = test: The compound was tested for % change in plasma HDL cholesterol in cholesterol-fed rats at 50 mg/kg dose given in a period of 3 days; outline: as §1
Rattus norvegicus [22] = test: % change in plasma triglycerides in cholesterol-fed rats at 100 mg/kg dose given in a period of 3 days administered orally; conditions: route oral; outline: as §1
[23] = Ratio of plasma HDL cholesterol/total cholesterol at 200 mg/kg for 3 days; outline: as §1

What does the source list for CC(C)(C)c1ccc(C(=O)Nc2ccc(Br)cc2C(=O)[O-])cc1.[Na+]?
Change in HDL/total cholesterol ratio (Rattus norvegicus [1]): 64; Change (Rattus norvegicus [2]): -18%; Change (Rattus norvegicus [3]): 57%; Change (Rattus norvegicus [4]): 15%; Change (Rattus norvegicus [5]): -42%; Change (Rattus norvegicus [6]): -7%

For Cc1ccc2nc(-c3ccc(CC(C)(C)C)cc3)oc(=O)c2c1, which Change (Rattus norvegicus [7]) is on record?
The Change was 16%.

And the Change (Rattus norvegicus [8])?
Its Change is 28%.

And the Ratio ([9]; dose 200 mg/kg, in the assay text read “200 mg/kg” for “25 mg/kg”)?
Its Ratio is 50.

What about the Change (Rattus norvegicus [4]) of the same molecule?
Its Change is 23%.

What about the Change (Rattus norvegicus [5]) of the same molecule?
The Change was -10%.

And the Change (Rattus norvegicus [6])?
The Change was -12%.

What does the source list for Cc1ccc2nc(-c3ccc(C(C)(C)C)cc3)oc(=O)c2c1?
Change (Rattus norvegicus [10]): 15%; Change (Rattus norvegicus [11]): -19%; Change (Rattus norvegicus [12]): -1%; Change (Rattus norvegicus [13]): -5%; Change (Rattus norvegicus [8]): 50%; Change (Rattus norvegicus [14]): 21%; Ratio ([9]; dose 25 mg/kg): 31; Change (Rattus norvegicus [15]): 30%; Change (Rattus norvegicus [16]): -33%; Change (Rattus norvegicus [4]): -17%; Change (Rattus norvegicus [17]): -34%; Ratio [18]: 56; Ratio [19]: 65; Change (Rattus norvegicus [20]): -15%; Change (Rattus norvegicus [6]): -27%; Change (Rattus norvegicus [21]): 31%; Change (Rattus norvegicus [22]): -18%; Ratio [23]: 92
